Data: ChEMBL document CHEMBL6071149, “Synthesis and photo-induced anticancer activity of new 2-phenylethenyl-1H-benzo[e]indole dyes” (Eur J Med Chem, 2024)
The source made the active and inactive calls. No cut-off for these calls is given here.

Columns and labels:
[1] = Cytotoxicity against ARN-8 cells-derived from human A375 cells pretreated for 4 hrs followed by light irradiation of 10 J/cm2 at 414 nm measured after 20 hrs by MTT assay; assay type: functional, cell-based; settings: ARN-8 cell, light or radiation study
How it was run: (§1)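 Cells grown in phenol red-free DMEM with 10 % FBS, penicillin/streptomycin, 37 °C, 5 % CO₂. Compound added 24 h after plating and incubated 4 h. Irradiated cells received 414 nm LED light at 20 mW/cm², 10 J/cm², then were incubated 20 h or 68 h more. Dark plates were run in parallel without irradiation. MTT was added for 4 h, formazan dissolved in 10 % SDS, absorbance read at 570 nm. EC50 ± SD.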

[2] = tested on: G-361; assay: Cytotoxicity against human G361 cells under dark condition measured after 72 hrs by MTT assay; assay type: functional, cell-based; settings: G-361, 72 h; how it was run: as §1
[3] = Cytotoxicity against human BJ cells under dark condition measured after 72 hrs by MTT assay; assay type: toxicity, cell-based; how it was run: as §1
[4] = tested on: G-361; assay: Cytotoxicity against human G361 cells pretreated for 4 hrs followed by light irradiation of 10 J/cm2 at 414 nm measured after 20 hrs by MTT assay; assay type: functional, cell-based; settings: G-361, light or radiation study; how it was run: as §1
[5] = Selectivity ratio of EC50 for human G361 cells under dark condition measured after 72 hrs by MTT assay to EC50 for human G361 cells pretreated for 4 hrs followed by light irradiation of 10 J/cm2 at 414 nm measured after 68 hrs by MTT assay; assay type: functional
How it was run: (§2)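 Ratio of dark EC50 to EC50 after 414 nm irradiation (10 J/cm²). MTT read-out; compound exposure 4 h before irradiation. Each dark value is paired with the matching post-irradiation incubation (20 h or 68 h).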

[6] = tested on: ARN-8 cell; assay: Induction of cell cycle arrest in human ARN-8 cells-derived from human A375 cells transfected with p53-responsive beta-galactosidase assessed as increase in p53 activation upto 4 uM pretreated for 4 hrs followed by light irradiation of 10 J/cm2 at 414 nm measured after 20 hrs by fluorescence based assay; assay type: functional; settings: time 24.0 hrs
How it was run: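 ARN8 cells stably carrying the p53-responsive pRGΔfoslacZ reporter. Increasing compound concentrations for 4 h, then 414 nm irradiation at 2.5, 5, 7.5 or 10 J/cm², then 20 h further incubation. Cells lysed in 0.3 % Triton X-100. After 10 min, 4-methylumbelliferyl β-D-galactopyranoside added at a final 80 µM for 1 h. Fluorescence read at […].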

[7] = Cytotoxicity against human ARN-8 cells-derived from human A375 cells under dark condition measured after 24 hrs by MTT assay; assay type: functional, cell-based; settings: ARN-8 cell; how it was run: as §1
[8] = tested on: G-361; assay: Induction of apoptosis in human G361 cells assessed as decrease in Bcl-2 level upto 4 uM pretreated for 4 hrs followed by light irradiation of 10 J/cm2 at 414 nm measured after 20 hrs by Western blot analysis; assay type: functional, cell-based; settings: time 24.0 hrs
How it was run: (§3)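 Compound exposure 4 h, then 414 nm irradiation, then 20 h further incubation. Lysates made in RIPA buffer, separated by SDS-PAGE and blotted to nitrocellulose. Primary antibodies in TBS with 4 % BSA and 0.1 % Tween 20, incubated overnight. Peroxidase secondary antibody with chemiluminescent detection. GAPDH served as loading control.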

[9] = tested on: G-361; assay: Cytotoxicity against human G361 cells pretreated for 4 hrs followed by light irradiation of 10 J/cm2 at 414 nm measured after 68 hrs by MTT assay; assay type: functional, cell-based; settings: G-361, light or radiation study; how it was run: as §1
[10] = tested on: G-361; assay: Induction of apoptosis in human G361 cells assessed as decrease in Mcl-1 level upto 4 uM pretreated for 4 hrs followed by light irradiation of 10 J/cm2 at 414 nm measured after 20 hrs by Western blot analysis; assay type: functional, cell-based; settings: time 24.0 hrs; how it was run: as §3
[11] = (§4) Selectivity ratio of EC50 for human G361 cells under dark condition measured after 24 hrs by MTT assay to EC50 for human G361 cells pretreated for 4 hrs followed by light irradiation of 10 J/cm2 at 414 nm measured after 20 hrs by MTT assay; assay type: functional; how it was run: as §2
[12] = tested on: G-361; assay: Induction of cell cycle arrest in human G361 cells assessed as increase in cell population at sub-G1 phase at 0.5 to 1 uM pretreated for 4 hrs followed by light irradiation of upto 10 J/cm2 at 414 nm measured after 20 hrs by flow cytometry; assay type: functional, cell-based; settings: dose 0.5-1 µM, time 24.0 hrs
How it was run: (§5)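 Compound exposure 4 h (0.5 or 1 µM), then irradiation at increasing blue-light doses, then 20 h further incubation. Cells stained with propidium iodide; DNA content measured by flow cytometry with a 488 nm laser. Cell-cycle and subG1 distributions analysed.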

[13] = tested on: G-361; assay: Cytotoxicity against human G361 cells under dark condition measured after 24 hrs by MTT assay; assay type: functional, cell-based; settings: G-361, 24 h; how it was run: as §1
[14] = tested on: ARN-8 cell; assay: Induction of ROS production in human ARN-8 cells-derived from human A375 cells upto 4 uM treated for 4 hrs under dark condition by CM-H2DCFA probe based analysis; assay type: functional
How it was run: (§6)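 Cells loaded next day with 5 µM CM-H₂DCFDA for 30 min, then placed in prewarmed PBS with 5 mM glucose. Compound exposure 4 h, followed by 414 nm irradiation at 5 or 10 J/cm²; dark samples run in parallel. Fluorescence read immediately at 492/530 nm. NAC (5 mM) pretreatment for 10 min gave negative controls. RFU normalised to untreated dark control.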

[15] = tested on: ARN-8 cell; assay: Upregulation of Mcl-1 level in human ARN-8 cells-derived from human A375 cells upto 4 uM pretreated for 4 hrs followed by light irradiation of 10 J/cm2 at 414 nm measured after 20 hrs by Western blot analysis; assay type: functional, cell-based; settings: time 24.0 hrs; how it was run: as §3
[16] = tested on: ARN-8 cell; assay: Induction of cell cycle arrest in human ARN-8 cells-derived from human A375 cells assessed as cell accumulation at G2/M phase at 0.5 to 1 uM pretreated for 4 hrs followed by light irradiation of upto 10 J/cm2 at 414 nm measured after 20 hrs by flow cytometry; assay type: functional, cell-based; settings: dose 0.5-1 µM, time 24.0 hrs; how it was run: as §5
[17] = tested on: ARN-8 cell; assay: Induction of ROS production in human ARN-8 cells-derived from human A375 cells upto 4 uM pretreated for 4 hrs followed by light irradiation of 5 to 10 J/cm2 measured immediately in presence of N-acetylcysteine by CM-H2DCFA probe based analysis; assay type: functional; how it was run: as §6
[18] = tested on: ARN-8 cell; assay: Induction of oxidative stress in human ARN-8 cells-derived from human A375 cells assessed as increase in HO-1 level upto 4 uM under dark condition by immunoblot analysis; assay type: functional, cell-based
[19] = as §4, with “ARN-8 cells-derived from human A375” for “G361”; assay type: functional, ARN-8 cell; how it was run: as §2
[20] = Cytotoxicity against ARN-8 cells-derived from human A375 cells pretreated for 4 hrs followed by light irradiation of 10 J/cm2 at 414 nm measured after 68 hrs by MTT assay; assay type: functional, cell-based; settings: ARN-8 cell, light or radiation study; how it was run: as §1
[21] = tested on: G-361; assay: Induction of DNA fragmentation in human G361 cells at 0.5 uM by Comet assay; assay type: functional, cell-based
How it was run: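 G361 cells exposed at 0.5 µM and irradiated at indicated 414 nm doses. Cells trypsinized and embedded in 1 % LMP agarose on slides, lysed 1 h in buffer with 1 % Triton X. Cold electrophoresis solution for 40 min, then electrophoresis at 20 V, 350 mA for 20 min. Neutralised twice for 10 min, stained with SYBR Green 15 min. Percent DNA in comet head and tail scored.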

Q: For `COc1ccc(/C=C/C2=Nc3ccc4ccccc4c3C2(C)C)cc1[N+](=O)[O-]`, which EC50 [1] is on record?
A: 0.5 µM

Q: And the EC50 [2]?
A: 5.6 µM

Q: And the EC50 at 72 h [3]?
A: 8.3 µM

Q: And the EC50 [4]?
A: 0.6 µM

Q: And the “Ratio EC50” value [5]?
A: >28

Q: What about the Activity [6] of the same compound?
A: Active

Q: What about the EC50 [7] of the same compound?
A: 9.2 µM

Q: And the Activity [8]?
A: Active

Q: And the EC50 [9]?
A: 0.2 µM

Q: And the Activity [10]?
A: Active

Q: What about the “Ratio EC50” value [11] of the same compound?
A: >=15

Q: What about the Activity [12] of the same compound?
A: Active

Q: What about the EC50 [13] of the same compound?
A: 9 µM

Q: What about the Activity [14] of the same compound?
A: inactive

Q: What about the Activity [15] of the same compound?
A: Active

Q: What about the Activity [16] of the same compound?
A: Active

Q: What about the Activity [17] of the same compound?
A: inactive

Q: What about the Activity [18] of the same compound?
A: Active

Q: And the “Ratio EC50” value [19]?
A: >=15

Q: And the EC50 [20]?
A: 0.2 µM

Q: And the Activity [21]?
A: inactive
